In ChEMBL document CHEMBL3397022, “Absolute structures and bioactivities of euryspongins and eurydiene obtained from the marine sponge Euryspongia sp. collected at Iriomote Island” (Bioorg Med Chem, 2015):

How the values were obtained:
[1] = molecular target: T1, Tyrosine-protein phosphatase non-receptor type 1 (Homo sapiens, UniProt P18031); assay: Inhibition of PTP1B (unknown origin) using pNPP as substrate incubated for 10 mins prior to substrate addition measured after 30 mins by microplate reader analysis
T1 sequence (P18031 whole entry): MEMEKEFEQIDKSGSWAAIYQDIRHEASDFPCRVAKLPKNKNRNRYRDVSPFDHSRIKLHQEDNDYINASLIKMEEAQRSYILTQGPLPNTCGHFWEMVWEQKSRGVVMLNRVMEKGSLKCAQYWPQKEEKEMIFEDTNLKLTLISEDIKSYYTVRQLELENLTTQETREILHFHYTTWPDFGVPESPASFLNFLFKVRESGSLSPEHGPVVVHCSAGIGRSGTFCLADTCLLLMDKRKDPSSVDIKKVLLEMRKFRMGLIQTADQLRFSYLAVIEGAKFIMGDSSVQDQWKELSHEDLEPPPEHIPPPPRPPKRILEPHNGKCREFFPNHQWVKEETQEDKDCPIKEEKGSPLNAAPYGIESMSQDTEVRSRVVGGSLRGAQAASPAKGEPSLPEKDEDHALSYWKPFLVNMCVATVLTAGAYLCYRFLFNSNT

Jurkat = assay: Cytotoxicity against human Jurkat cells after 48 hrs by MTT assay; assay type: cell-based
Outline: (§1)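 Cells grown exponentially in RPMI-1640 with 10% FBS, penicillin and streptomycin at 37 °C, 5.0% CO2. Seeding: HCT-15 at 1.0 × 10^4 cells/well, Jurkat at 2.0 × 10^4 cells/well. Samples added in MeOH and incubated 48 h at 37 °C. MTT and lysis solution (40% DMF, 20% SDS, 2.0% acetic acid, 0.030% HCl) added, then shaken overnight at room temperature. Read at 570 nm.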

[2] = Cytotoxicity against human HCT15 cells after 48 hrs by MTT assay; assay type: cell-based; conditions: HCT-15, 48 h; outline: as §1
[3] = Cytotoxicity against human HuH7 cells […] by MTT assay; assay type: cell-based; conditions: Huh-7
Outline: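 Huh-7 MTT assay: after sample treatment, MTT (5.0 mg/mL stock in saline) added for 90 min at 37 °C. Plate centrifuged at 300 × g for 5 min and supernatant removed. Cells solubilized in 0.040 N HCl in 2-propanol. Absorbance read at 590 nm; survival (%) calculated relative to untreated control.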

SMILES	IC50 [1] [µM]	IC50 (Jurkat) [µM]	IC50 [2] [µM]	IC50 [3] [µM]
CO[C@@]12OC(=O)C=C1[C@H](O)C[C@H]1C(C)=C[C@@H]2CC1(C)C	> 35	> 35	> 35	–
CC1=C[C@@H]2CC(C)(C)[C@H]1C[C@@H](O)C1=CC(=O)O[C@H]12	> 40	> 40	> 40	–
CC1=C[C@@H]2CC(C)(C)[C@H]1C[C@@H](O)c1ccoc12	> 40	> 40	> 40	> 100
C=C/C=C1/CO[C@]2(OC)CC[C@@H](O)[C@@H](O)[C@@H]12	> 40	> 40	> 40	–
CC1=C[C@@H]2CC(C)(C)[C@H]1/C=C\c1ccoc12 [REL-DEHYDROEURYSPONGIN A]	–	> 45	> 45	> 100
C=C/C=C(/CO)c1cc(O)ccc1O	> 50	> 50	> 50	–
